ChEMBL document CHEMBL1141510, “Synthesis and antioxidant activities of 3,5-dialkoxy-4-hydroxycinnamamides” (Bioorg Med Chem Lett, 2008)

Assays:
Brain = experiment: Inhibition of lipid peroxidation in Sprague-Dawley rat brain after 30 mins by TBARS assay; format: functional, tissue-based; settings: 0.5 h
Method in brief: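 Brain from male Sprague–Dawley rats (about 10 weeks old) homogenized in ice-cold 10 mM Tris–HCl, pH 7.4, and spun 10 min at 1000g; the supernatant was used. TBARS read at 532 nm against a 1,1,3,3-tetraethoxypropane external standard.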

[1] = system: Radical scavenging activity; experiment: Antioxidant activity assessed as DPPH radical scavenging activity; format: functional
Method in brief: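 Sample in ethanol added 1:9 to 0.15 mM DPPH radical in ethanol. Test compound solutions ranged 3–1000 µg/ml. Ethanol alone served as control. Reaction ran 10 min at 25 °C, then absorbance was read at 517 nm. Scavenging expressed as percent loss relative to control absorbance. EC50 taken as the concentration giving 50% loss of DPPH radical.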

[2] = Antioxidant activity assessed as ABTS radical scavenging activity at 150 uM; format: functional
[3] = Antioxidant activity assessed as ABTS radical scavenging activity; format: functional
[4] = system: Radical scavenging activity; experiment: Antioxidant activity assessed as DPPH radical scavenging activity at 300 uM; format: functional

IC50 (Brain) [µM] | IC50 [1] [µM] | IC50 [3] [µM] | SMILES | Activity [2] [%] | Activity [4] [%]
2.24 | – | – | CCCCCCOc1cc(/C=C/C(=O)O)cc(OCCCCCC)c1O | – | –
3.68 | – | – | CCCCOc1cc(/C=C/C(=O)O)cc(OCCCC)c1O | – | –
1.46 | 80.3 | 11.3 | COc1cc(/C=C/C(=O)NCc2cc(C(C)(C)C)c(O)c(C(C)(C)C)c2)cc(OC)c1O | – | –
0.69 | 69 | 15.6 | COc1cc(/C=C/C(=O)NCCc2cc(C(C)(C)C)c(O)c(C(C)(C)C)c2)cc(OC)c1O | – | –
4.84 | – | – | CCCC(C)Oc1cc(/C=C/C(=O)O)cc(OC(C)CCC)c1O (centres undefined) | – | –
4.77 | – | – | COc1cc(/C=C/C(=O)O)cc(OC)c1O [SINAPINATE] | – | –
1.73 | 84.4 | – | CCC(CC)Oc1cc(/C=C/C(=O)NCCCc2ccc(C)c(C)c2)cc(OC(CC)CC)c1O | 49 | –
0.26 | 114 | – | CCCOc1cc(/C=C/C(=O)NCCc2cc(C(C)(C)C)c(O)c(C(C)(C)C)c2)cc(OCCC)c1O | 37 | –
2.21 | – | – | CCC(CC)Oc1cc(/C=C/C(=O)O)cc(OC(CC)CC)c1O | – | –
1.33 | 68.4 | 26.3 | CCCC(C)Oc1cc(/C=C/C(=O)NCCCc2ccc(C)c(C)c2)cc(OC(C)CCC)c1O (centres undefined) | – | –
0.27 | 73 | – | CCCOc1cc(/C=C/C(=O)NCc2cc(C(C)(C)C)c(O)c(C(C)(C)C)c2)cc(OCCC)c1O | 24 | –

The next lines start with the compound.

SMILES | IC50 (Brain) [µM] | IC50 [1] [µM] | IC50 [3] [µM] | Activity [2] [%] | Activity [4] [%]
COc1cc(CC(=O)NCCCc2ccc(C)c(C)c2)ccc1O | 25.9 | – | – | – | –
CCCCOc1cc(/C=C/C(=O)NCc2cc(C(C)(C)C)c(O)c(C(C)(C)C)c2)cc(OCCCC)c1O | 0.42 | 177 | – | 57 | –
CCCC(C)Oc1cc(/C=C/C(=O)NCCc2cc(C(C)(C)C)c(O)c(C(C)(C)C)c2)cc(OC(C)CCC)c1O (centres undefined) | 0.36 | 85.1 | – | 64 | –
CCCCCCOc1cc(/C=C/C(=O)NCCCc2ccc(C)c(C)c2)cc(OCCCCCC)c1O | 0.29 | 77.7 | 28.5 | – | –
CCCC(C)Oc1cc(/C=C/C(=O)NCc2cc(C(C)(C)C)c(O)c(C(C)(C)C)c2)cc(OC(C)CCC)c1O (centres undefined) | 0.57 | 66.6 | – | 47 | –
CCC(CC)Oc1cc(/C=C/C(=O)NCCc2cc(C(C)(C)C)c(O)c(C(C)(C)C)c2)cc(OC(CC)CC)c1O | 0.44 | – | – | – | 55
CCCCCCOc1cc(/C=C/C(=O)NCc2cc(C(C)(C)C)c(O)c(C(C)(C)C)c2)cc(OCCCCCC)c1O | 3.52 | – | 23.2 | – | 75
CCCCCCOc1cc(/C=C/C(=O)NCCc2cc(C(C)(C)C)c(O)c(C(C)(C)C)c2)cc(OCCCCCC)c1O | 2.74 | 75.6 | 27.4 | – | –
COc1cc(CNC(=O)CCCc2ccc(C)c(C)c2)ccc1O | 57.2 | – | – | – | –
CCC(CC)Oc1cc(/C=C/C(=O)NCc2cc(C(C)(C)C)c(O)c(C(C)(C)C)c2)cc(OC(CC)CC)c1O | 0.82 | 67.7 | – | 44 | –
CCCCOc1cc(/C=C/C(=O)NCCc2cc(C(C)(C)C)c(O)c(C(C)(C)C)c2)cc(OCCCC)c1O | 0.41 | – | – | – | –
